# Measured values pooled from the literature.
# Each line is one published result; the experiments were not run side by side.
# KIT: Mast/stem cell growth factor receptor Kit (KIT, Homo sapiens, UniProt P10721)
# KIT D816H: Mast/stem cell growth factor receptor Kit (KIT, Homo sapiens, UniProt P10721, D816H)
# KIT L576P: Mast/stem cell growth factor receptor Kit (KIT, Homo sapiens, UniProt P10721, L576P)
# KIT A829P: Mast/stem cell growth factor receptor Kit (KIT, Homo sapiens, UniProt P10721, A829P)
# KIT D816V: Mast/stem cell growth factor receptor Kit (KIT, Homo sapiens, UniProt P10721, D816V)
# KIT V559D: Mast/stem cell growth factor receptor Kit (KIT, Homo sapiens, UniProt P10721, V559D)
# KIT T670I/V559D: Mast/stem cell growth factor receptor Kit (KIT, Homo sapiens, UniProt P10721, T670I/V559D)
SMILES,target,observed,method,concentration,remaining binding [%]
N[C@@H]1CCN(c2nccc(-c3cnn4ncccc34)n2)C1,KIT,binding,,1 µM,95
Nc1ncc2c(n1)-c1c([nH]c3ccc(C#CC4CC4)cc13)CCCC2,KIT D816H,binding,competition with immobilised ligand,1 µM,89
CNC(=O)c1ccc(Nc2ncc(C(F)(F)F)c(NCc3nccnc3N(C)S(C)(=O)=O)n2)cc1,KIT L576P,cell-free assay,competition with immobilised ligand,0.1 µM,86
CN(c1nccc(-c2cnn3ncccc23)n1)C1CC1,KIT A829P,binding,,1 µM,88
O=C(c1ccc(Nc2nccc(-c3cc4ccccc4s3)n2)cc1)N1CCC(N2CCCC2)CC1,KIT L576P,binding,competition with immobilised ligand,1 µM,8.6
Cc1cnn2ncc(-c3ccnc(N(C)C)n3)c2c1,KIT D816H,binding,,1 µM,83
COc1cccc(CNC(=O)c2nc3scc(COCc4ccc(C(=O)O)cc4)c3c(=O)[nH]2)c1,KIT D816V,cell-free assay,competition with immobilised ligand,1 µM,100
C[C@@H]1CCN(c2nccc(-c3cnn4ncccc34)n2)C1,KIT L576P,binding,,1 µM,100
CN1CCN(c2ccc(Nc3nccc(-c4cccc([N+](=O)[O-])c4)n3)cc2C(F)(F)F)CC1,KIT A829P,binding,,10 µM,4.3
C[C@@H]1CN(c2cc(-c3n[nH]c4ccc(OC5(C)CC5)cc34)ncn2)C[C@H](C)O1,KIT V559D,cell-free assay,competition with immobilised ligand,0.1 µM,100
C=CC(=O)N1CCC(C(=O)NCC(=O)N2CCN(c3nc(-c4cnc(N)nc4C(F)F)nc(N4CCOCC4)n3)CC2)CC1,KIT V559D,binding,competition with immobilised ligand,1 µM,78
Cc1cnc(Nc2ccc(C(=O)N3CCC(N4CCCC4)CC3)cc2)nc1-c1cc2ccccc2s1,KIT,binding,competition with immobilised ligand,1 µM,4.5
CC(=O)c1c(NS(C)(=O)=O)c2cc(-c3ccc(Cl)cc3)c(-c3ccc(Cl)cc3Cl)nc2n(C)c1=O,"Mast/stem cell growth factor receptor Kit (KIT, Homo sapiens, UniProt P10721, V559D/V654A)",cell-free assay,competition with immobilised ligand,1 µM,89
COc1cnc(Nc2cccc(S(N)(=O)=O)c2)nc1N1CCN(c2ccccc2)CC1,KIT T670I/V559D,binding,competition with immobilised ligand,1 µM,97
F[C@@H]1CCN(c2nccc(-c3cnn4ncccc34)n2)C1,KIT D816H,binding,,1 µM,85
Nc1cnc(N2CCc3cc(S(=O)(=O)Nc4c(F)cc(Cl)cc4F)cc(N4CCCC4=O)c32)nc1,KIT D816H,cell-free assay,competition with immobilised ligand,1 µM,100
O=C(NCCCN1CCOCC1)c1ccc(Nc2nccc(-c3cc4ccccc4s3)n2)cc1,KIT D816V,binding,competition with immobilised ligand,1 µM,16
CS(=O)(=O)N1CCCC(NC(=O)[C@H](CCC2CCCCC2)NC(=O)c2ccc(CNc3ncnc4c3nnn4-c3ccccc3)cc2)C1 (stereo partly drawn),KIT T670I/V559D,cell-free assay,competition with immobilised ligand,0.1 µM,100
O=C(NCC1CCOCC1)c1n[nH]cc1NC(=O)c1c(F)cccc1F,KIT D816H,binding,competition with immobilised ligand,1 µM,69
c1cnn2ncc(-c3ccnc(N4CCC45COC5)n3)c2c1,KIT D816H,binding,,1 µM,80
O=C(N1CCS(=O)(=O)CC1)N1C[C@H](c2ccc(OC(F)(F)F)cc2)C[C@H](c2nc(C3CC3)no2)C1,"Mast/stem cell growth factor receptor Kit, autoinhibited (KIT, Homo sapiens, UniProt P10721)",cell-free assay,competition with immobilised ligand,1 µM,100
